SIRT5 block: SIRT5 desuccinylase inhibitors, primary screen, biochemical, fluorescence imaging, single point, set 5. NAD-dependent protein deacylase sirtuin-5, mitochondrial (Homo sapiens), Q9NXA8. 1.1% of 330,000 active. AID 652115, 2013. inhibition, % at 15 µM. Purified SirT5, succinyl-peptide AMC, trypsin-coupled fluorescence; in the data active means inhibition above about 15%
Target sequence (Q9NXA8 whole entry, looked up): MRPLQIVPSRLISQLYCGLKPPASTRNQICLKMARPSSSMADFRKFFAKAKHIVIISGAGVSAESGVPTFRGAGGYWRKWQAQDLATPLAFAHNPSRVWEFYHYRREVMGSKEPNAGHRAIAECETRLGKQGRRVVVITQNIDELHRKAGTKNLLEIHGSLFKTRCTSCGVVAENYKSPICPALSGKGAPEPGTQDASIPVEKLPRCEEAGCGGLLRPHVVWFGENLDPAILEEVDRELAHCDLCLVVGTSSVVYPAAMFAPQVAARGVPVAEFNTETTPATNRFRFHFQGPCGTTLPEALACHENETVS
Statin myotox sup: suppressors of statin myotoxicity in C2C12 myotubes, primary screen, cell-based, single point, plate reader; C2C12 myotubes + simvastatin, ATP luminescence, 48 h; scaled: DMSO 0, geranylgeraniol control 100; rescue of ATP level, % at 7.49 µM; 0.78% of 330,000 active;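 active means mean ATP rescue above about 67%, or every replicate alone reaching that limit, limit read from the data, passing the limit was not always enough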;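 further: myotubes were challenged with 10 µM simvastatin during compound exposure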
FGF22 binding: binders of human FGF22 protein, primary screen, FGF22 synaptogenesis inhibitor project, biophysical, thermal shift, single point | activity (Tm shift, normalised), % at 9.99 µM | recombinant FGF22 thermal shift, SYPRO orange fluorescence; percent of sucrose octasulfate shift, DMSO zero | 1.5% of 340,000 active | AID 651658, 2012;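 active means mean Tm shift, scaled 0 neutral to 100 positive control, at about 1.3% or above, every replicate too, limit read from the data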
Target sequence (Q9HCT0 whole entry, looked up): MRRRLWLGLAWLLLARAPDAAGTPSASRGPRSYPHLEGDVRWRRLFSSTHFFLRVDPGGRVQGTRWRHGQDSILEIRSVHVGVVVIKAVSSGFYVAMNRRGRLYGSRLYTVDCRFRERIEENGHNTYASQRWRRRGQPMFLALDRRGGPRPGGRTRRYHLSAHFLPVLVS
rRNA inh HTS: reduced GFP signal of wild-type E. coli, primary screen, bacterial rRNA inhibitor project, GFP/RFP fluorescence, OD600, single point. 1.6% of 350,000 active. E. coli WT GFP vs humanized-ribosome RFP mutants, 24 h; active compounds read low; DMSO median 0, no signal -100. GFP signal change (wild-type ribosome), % (no concentration beside the values);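 active means significant combined selectivity score with lowered wild-type GFP, culture density cut under 30%, mutant RFP and density less affected; inactive means any of these conditions unmet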
E-sel inducer: E-selectin induction in HUVECs, primary screen, imaging, HUVEC, immunofluorescence imaging, single point; 0.37% of 260,000 active; activation, % at 7.58 µM; AID 686992, 2013; normalized: neutral wells 0, TNF-alpha wells 100;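 active means mean E-selectin-positive cell signal at least 10% of the positive control, reached in at least 60% of replicates, without over 20% cell loss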
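Assay system: HUVEC, human umbilical vein endothelial cells / Amount: 3,000 HUVEC/well / Controls: TNF-alpha positive control, DMSO neutral control / Compound dosing: single concentration / Medium: EGM-2 over gelatin coat / Evaluation: percent E-selectin-positive cells / Signal: immunofluorescence imaging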
FN deposit inh: inhibitors of fibronectin matrix deposition, primary screen, AH1F cells, Alexa488-fibronectin fluorescence, plate reader; AH1F fibroblasts, overnight; inhibition, % at 12.6 µM; 0.086% of 350,000 active; AID 743247, 2014;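 active means mean inhibition across replicates of 30% or more, regardless of how many single replicates reach that level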;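 further: positive control wells lacked labelled fibronectin entirely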
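Assay system: AH1F fibroblast monolayer, labelled fibronectin deposition. Amount: 10000 cells per well. Also added: labelled fibronectin 24 nM. Compound: single-point pinned compound. Incubation: cell attachment 1 h, compound and FN exposure overnight. Detection: fluorescence after three HBSS washes, excitation 485 nm, emission 525 nm. Read-out: inhibition of fibronectin deposition signal.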
* marks the source's active call; other numbers are inactive results. The list is not random: actives were taken first. Their share in the collection is about 4%.

Screening COc1cc(C)c(Cl)cc1S(=O)(=O)NCCN1CCOCC1 returned Statin myotox sup 123*.
For Cc1[nH]n2c(=O)c3c(nc2c1-c1ccc(F)cc1)CCCC3 the results were SIRT5 block 2, rRNA inh HTS 3 and FN deposit inh -8.
Screening COc1ccc(C(C)=NNc2ccc([N+](=O)[O-])cc2S(=O)(=O)Nc2ccccc2C(=O)O)c(OC)c1 returned SIRT5 block 15*, Statin myotox sup 5, rRNA inh HTS -20*, E-sel inducer -1 and FN deposit inh 10.
Screening Cc1ccc([N+](=O)[O-])cc1S(=O)(=O)Nc1cccc(S(=O)(=O)NC2=NCCC2)c1 returned Statin myotox sup -2, FGF22 binding 45*, rRNA inh HTS 0, E-sel inducer 0 and FN deposit inh -4.
CC(Sc1ncnc2sc(-c3ccccc3)cc12)C(=O)N1CCNC1=O (centres undefined) was read as SIRT5 block 0, Statin myotox sup 2, FGF22 binding 0, rRNA inh HTS 9, E-sel inducer 39* and FN deposit inh 10.
Screening O=C(C[C@@H]1CC[C@@H](NC(=O)c2ccncc2)[C@H](CO)O1)NCC1CCCCC1 returned SIRT5 block 0, Statin myotox sup 5, FGF22 binding 0, rRNA inh HTS 2, E-sel inducer -1 and FN deposit inh 11.
COc1ccc2oc(=N)c(C(=O)NCc3ccccc3)cc2c1 was read as SIRT5 block 20*, Statin myotox sup 5, FGF22 binding 0, rRNA inh HTS 12, E-sel inducer 3 and FN deposit inh -1.
Screening CCCC#Cc1ccc2c(c1)O[C@@H](CN(C)Cc1ccc3c(c1)OCO3)[C@@H](C)CN([C@H](C)CO)S2(=O)=O returned SIRT5 block 3, Statin myotox sup 5, FGF22 binding 0, rRNA inh HTS -4, E-sel inducer 0 and FN deposit inh 3.
Screening COc1ccc(Cl)cc1/C=N/NC(=O)c1c(-c2ccccc2)noc1C returned SIRT5 block 2, Statin myotox sup -4, FGF22 binding 0, rRNA inh HTS -17* and FN deposit inh 6.
`COc1cc(NC(=O)COc2ccccc2)c(OC)cc1NC(C)=O` gave SIRT5 block 2, FGF22 binding 43*, rRNA inh HTS 6, E-sel inducer 5 and FN deposit inh -16.
Screening COCCn1nnnc1C(c1ccccc1)N1CCN(Cc2ccc3c(c2)OCO3)CC1 (centres undefined) returned Statin myotox sup 108*.
COc1ccccc1-c1ccc2c(c1)O[C@H](CN(C)C(=O)c1ccccc1)[C@H](C)CN([C@@H](C)CO)S2(=O)=O was read as SIRT5 block -6, Statin myotox sup -23, FGF22 binding 0, rRNA inh HTS -6 and E-sel inducer 0.
For CN(C)CCN(C(=O)c1ccc2ccccc2c1)c1nc2c(F)cccc2s1 the results were SIRT5 block -2, Statin myotox sup 120*, FGF22 binding 0, rRNA inh HTS -5 and FN deposit inh 4.
FC(F)(F)c1cnc(Oc2cccc3ccccc23)c(Cl)c1 was read as SIRT5 block -3, FGF22 binding 0, rRNA inh HTS 0, E-sel inducer 1 and FN deposit inh -6.
Screening COc1cccc(N2CCN(C(=O)c3ccc(CS(=O)Cc4ccccc4Cl)o3)CC2)c1 (centres undefined) returned SIRT5 block 8, Statin myotox sup -4, FGF22 binding 0, rRNA inh HTS -31*, E-sel inducer 0 and FN deposit inh -7.
For COc1cc(C(=O)N2CCC(NC(=O)C(Cc3ccc(C)cc3)NC(C)=O)CC2)cc(OC)c1OC (centres undefined) the results were SIRT5 block 0, Statin myotox sup -12, FGF22 binding 0 and rRNA inh HTS 6.
For Cc1nc2ccccn2c1C(=O)CSc1ccccc1 the results were SIRT5 block 4, FGF22 binding 0, rRNA inh HTS -37* and FN deposit inh -2.
CC(OC(=O)c1cccnc1Cl)C(=O)Nc1ccc2c(c1)OCCO2 (centres undefined) was read as SIRT5 block -4, FGF22 binding 43*, rRNA inh HTS 0, E-sel inducer 0 and FN deposit inh 2.
For Cc1[nH]c2c(C)cccc2c(=O)c1Br the results were Statin myotox sup -7.
Screening C[C@@H]1CN([C@@H](C)CO)C(=O)c2cc(NC(=O)CCC(F)(F)F)ccc2O[C@@H]1CN(C)C returned SIRT5 block 2, Statin myotox sup -11, FGF22 binding 0 and rRNA inh HTS 6.
`COc1cccc(CNC(=O)C2CCN(S(=O)(=O)c3ccc(-n4cnnn4)cc3)CC2)c1` gave Statin myotox sup -2, FGF22 binding 43*, rRNA inh HTS -1, E-sel inducer 0 and FN deposit inh 9.
O=C(C[C@H]1CC[C@@H]2[C@H](COC[C@@H](O)CN2Cc2ccccc2F)O1)N[C@H]1CCN(Cc2ccccc2)C1 was read as SIRT5 block 23*, Statin myotox sup -2 and FGF22 binding 0.
Screening Cc1cc(CNC(=O)CC2C(=O)NCCN2Cc2ccccc2C(F)(F)F)on1 (centres undefined) returned SIRT5 block 29*, FGF22 binding 0 and rRNA inh HTS 9.
C[C@H](CO)N1C[C@H](C)[C@@H](CN(C)Cc2ccc(C(=O)Nc3ccccc3N)cc2)Oc2ccc(NC(=O)Cc3cn(C)c4ccccc34)cc2C1=O was read as SIRT5 block 11, Statin myotox sup -9, FGF22 binding 0, rRNA inh HTS -5, E-sel inducer 0 and FN deposit inh -11.
Screening COc1ccc(S(=O)(=O)Nc2ccc3c(c2)C(=O)N([C@H](C)CO)C[C@H](C)[C@H](CN(C)S(=O)(=O)c2c(C)noc2C)O3)cc1 returned SIRT5 block -3, Statin myotox sup 13, FGF22 binding 0, rRNA inh HTS -1 and E-sel inducer 0.
`CC1=C(C(=O)N(C(C)C)C(C)C)CC(CC(=O)NCCCN(C)C)C(=O)N1CCC1=CCCCC1` (centres undefined) gave SIRT5 block 23*, Statin myotox sup 10, FGF22 binding 0, rRNA inh HTS 3, E-sel inducer 0 and FN deposit inh 0.
